Measured values from different studies.
Each line is one published result; the experiments were not run side by side.

| SMILES | system | setting | measurement | result |
| --- | --- | --- | --- | --- |
| COc1cc(C(=O)NC2CCN(C)CC2)c(F)cc1Nc1ncc(C(F)(F)F)c(Oc2cccc3c2C(=O)N(C)C3)n1 | human, plasma | oral, 100 mg, multiple doses, once daily, patients | Vd/F | 284 L |
| CCNCCCNC/C=C\CNCCCNCC | human, plasma | intravenous, 200 mg, patients, infusion | Vd | 0.56 L/kg |
| Cc1cc(Nc2cc(N3CCN(C)CC3)nc(/C=C/c3ccccc3)n2)n[nH]1 | human, plasma | oral, 200 mg/m², multiple doses, patients | Vd/F | 907 L |
| CC(C)(C)c1ccc(O)c(CN(Cc2cc(C(C)(C)C)ccc2O)C2CCC(NC(N)=O)CC2)c1 (centres unmarked) | male C57BL/6 mouse, brain | intraperitoneal, 10 mg/kg, single dose | Cmax | 1070 ng/g |
| C=CC(=O)N1CC2CC(n3nc(-c4ccc(C(=O)Nc5ccccn5)cc4)c4c(N)ncnc43)CC2C1 (centres unmarked) | SCID mouse, plasma | oral, 1 mg/kg | Cmax | 0.0618 µg/mL |
| CC(C)(Sc1ccncc1-c1ccc(C#N)c2ccccc12)C(=O)O | male human, plasma | oral, 5 mg, single dose, fed, healthy volunteers | Vd/F | 625 L |
| COc1ccc([C@@H]2CN(C(=O)[C@@H](O)CO)C[C@@]2(C)[C@@H](C)O)cc1OC1CN(c2ccc(C)cn2)C1 | human, plasma | oral, 5 mg, single dose, healthy volunteers | Vd/F | 46.4 L |
| Cc1nc(-c2cnc(NC(C)C)n(C)c2=O)ccc1Oc1ccnc(-c2cnn(C)c2)c1 | female mouse, plasma | oral, 3.75 mg/kg, single dose | Cmax | 2.78 µg/mL |
